Test results from ChEMBL document CHEMBL1158354, “Condensed 1,4-dihydropyridines with various esters and their calcium channel antagonist activities” (2009).
Activity calls are given as the source filed them. The calls are words filed in the database; no cut-off is given here.

What was measured:
[1] = (§1) Antagonist activity at voltage dependent L-type calcium channel in New Zealand white rabbit sigmoid colon circular smooth muscle strip assessed as relaxation response relative to papaverine; format: functional; settings: Oryctolagus cuniculus
[2] = (§2) Antagonist activity at voltage dependent L-type calcium channel in New Zealand white rabbit sigmoid colon circular smooth muscle strip assessed as relaxation response; format: functional, Oryctolagus cuniculus
In short: (§3)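 Strips held at 1 g basal tension and equilibrated 60 min in Ca2+-free KHS, with the solution changed every 15 min. Strips were then placed in Ca2+-free, 80 mM K+ solution and contracted by cumulative Ca2+ (2.5, 5, 10 mM). At the contraction plateau, compounds were added cumulatively (10^-8–10^-4 M). Emax and pD2 (−log EC50) were derived from concentration–relaxation curves, n = 6.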

Oryctolagus cuniculus [3] = species: Oryctolagus cuniculus; assay: as §2; format: functional; in short: as §3
Oryctolagus cuniculus [4] = species: Oryctolagus cuniculus; assay: as §1; format: functional
Oryctolagus cuniculus [5] = species: Oryctolagus cuniculus; assay: (§4) Antagonist activity at voltage dependent L-type calcium channel in New Zealand white rabbit sigmoid colon circular smooth muscle strip assessed as induction of relaxation response in presence of Ca2+-activated potassium channel blocker tetraethylammonium; format: functional
[6] = as §4; format: functional, Oryctolagus cuniculus; parameters: scale not given: the % may be the effect or the level left

With COCCOC(=O)C1=C(C)NC2=C(C(=O)CC(C)(C)C2)C1c1cc(C(F)(F)F)cc(Cl)c1F (stereo not drawn) the Emax [1] was 45%, the pD2 [2] was 5.11 and the Activity (Oryctolagus cuniculus [3]) was “Dose-dependent effect”.
In the case of COC(=O)C1=C(C)NC2=C(C(=O)CC(C)(C)C2)C1c1cc(C(F)(F)F)cc(Cl)c1F (stereo not drawn), the Emax [1] is reported as 32.2%, the pD2 [2] is reported as 4.84 and the Activity (Oryctolagus cuniculus [3]) is reported as “Dose-dependent effect”.
In the case of CC1(C)CC(=O)C2=C(C1)NC1=C(C(=O)OC1)C2c1cc(C(F)(F)F)cc(Cl)c1F (stereo not drawn), the Emax (Oryctolagus cuniculus [4]) is reported as “inactive”, the Activity (Oryctolagus cuniculus [3]) is reported as “Dose-dependent effect” and the pD2 (Oryctolagus cuniculus [3]) is reported as “inactive”.
For CC1=C(C(=O)OCc2ccccc2)C(c2cc(C(F)(F)F)cc(Cl)c2F)C2=C(CC(C)(C)CC2=O)N1 (stereo not drawn), the Emax (Oryctolagus cuniculus [4]) was “inactive”, the Activity (Oryctolagus cuniculus [3]) was “Dose-dependent effect” and the pD2 (Oryctolagus cuniculus [3]) was “inactive”.
In the case of CC1=C(C(=O)OCc2ccccc2)C(c2cc(C(F)(F)F)cc(Cl)c2F)C2=C(CCC(C)(C)C2=O)N1 (stereo not drawn), the Emax (Oryctolagus cuniculus [4]) is reported as “inactive”, the Activity (Oryctolagus cuniculus [3]) is reported as “Dose-dependent effect” and the pD2 (Oryctolagus cuniculus [3]) is reported as “inactive”.
With CC1=C(C(=O)OC(C)(C)C)C(c2cc(C(F)(F)F)cc(Cl)c2F)C2=C(CCC(C)(C)C2=O)N1 (stereo not drawn) the Emax (Oryctolagus cuniculus [4]) was “inactive”, the Activity (Oryctolagus cuniculus [3]) was “Dose-dependent effect” and the pD2 (Oryctolagus cuniculus [3]) was “inactive”.
For CC1=C(C(=O)OC(C)(C)C)C(c2cc(C(F)(F)F)cc(Cl)c2F)C2=C(CC(C)(C)CC2=O)N1 (stereo not drawn), the Emax (Oryctolagus cuniculus [4]) was “inactive”, the Activity (Oryctolagus cuniculus [3]) was “Dose-dependent effect” and the pD2 (Oryctolagus cuniculus [3]) was “inactive”.
For CC1(C)CCC2=C(C1=O)C(c1cc(C(F)(F)F)cc(Cl)c1F)C1=C(COC1=O)N2 (stereo not drawn), the Activity (Oryctolagus cuniculus [5]) was “inactive”, the Emax (Oryctolagus cuniculus [4]) was “inactive” and the Activity (Oryctolagus cuniculus [3]) was “Dose-dependent effect”. The pD2 (Oryctolagus cuniculus [3]) was “inactive”.
For CC1=C(C(=O)OCC(C)C)C(c2cc(C(F)(F)F)cc(Cl)c2F)C2=C(CCC(C)(C)C2=O)N1 (stereo not drawn), the Emax (Oryctolagus cuniculus [4]) was “inactive”, the Activity (Oryctolagus cuniculus [3]) was “Dose-dependent effect” and the pD2 (Oryctolagus cuniculus [3]) was “inactive”.
In the case of C=CCOC(=O)C1=C(C)NC2=C(C(=O)C(C)(C)CC2)C1c1cc(C(F)(F)F)cc(Cl)c1F (stereo not drawn), the Emax (Oryctolagus cuniculus [4]) is reported as “inactive”, the Activity (Oryctolagus cuniculus [3]) is reported as “Dose-dependent effect” and the pD2 (Oryctolagus cuniculus [3]) is reported as “inactive”.
With CCOC(=O)C1=C(C)NC2=C(C(=O)CC(C)(C)C2)C1c1cc(C(F)(F)F)cc(Cl)c1F (stereo not drawn) the Emax [1] was 22.8%, the pD2 [2] was 4.74 and the Activity (Oryctolagus cuniculus [3]) was “Dose-dependent effect”.
For CC1=C(C(=O)OCC(C)C)C(c2cc(C(F)(F)F)cc(Cl)c2F)C2=C(CC(C)(C)CC2=O)N1 (stereo not drawn), the Emax (Oryctolagus cuniculus [4]) was “inactive”, the Activity (Oryctolagus cuniculus [3]) was “Dose-dependent effect” and the pD2 (Oryctolagus cuniculus [3]) was “inactive”.
For C=CCOC(=O)C1=C(C)NC2=C(C(=O)CC(C)(C)C2)C1c1cc(C(F)(F)F)cc(Cl)c1F (stereo not drawn), the Emax (Oryctolagus cuniculus [4]) was “inactive”, the Activity (Oryctolagus cuniculus [3]) was “Dose-dependent effect” and the pD2 (Oryctolagus cuniculus [3]) was “inactive”.
For COC(=O)C1=C(C)NC(C)=C(C(=O)OC)C1c1ccccc1[N+](=O)[O-] [NIFEDIPINE], the Emax [1] was 94%, the pD2 [2] was 6.92 and the Activity (Oryctolagus cuniculus [3]) was “Dose-dependent effect”.
For CCOC(=O)C1=C(C)NC2=C(C(=O)C(C)(C)CC2)C1c1cc(C(F)(F)F)cc(Cl)c1F (stereo not drawn), the Emax [1] was 23%, the pD2 [2] was 5.06 and the Activity (Oryctolagus cuniculus [3]) was “Dose-dependent effect”.
With COC(=O)C1=C(C)NC2=C(C(=O)C(C)(C)CC2)C1c1cc(C(F)(F)F)cc(Cl)c1F (stereo not drawn) the Activity [6] was 17.19%, the Emax [1] was 17.2% and the pD2 [2] was 4.94. For the same compound, the Activity (Oryctolagus cuniculus [3]) was “Dose-dependent effect”.
For COCCOC(=O)C1=C(C)NC2=C(C(=O)C(C)(C)CC2)C1c1cc(C(F)(F)F)cc(Cl)c1F (stereo not drawn), the Emax [1] was 43.7%, the pD2 [2] was 4.89 and the Activity (Oryctolagus cuniculus [3]) was “Dose-dependent effect”.
